Source: PubChem BioAssay (several laboratories)
Hep lipid drop: modulators of hepatic lipid droplet formation | AML12 mouse hepatocytes, oleate lipid droplets, BODIPY imaging | inhibition, % at 6.5 µM | 240,000 tested, 0.4% active;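 active means lipid droplet intensity inhibited by at least 50%, with more than 500 cells counted; inconclusive means wells with under 300 cells, treated as cytotoxic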
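Material – mouse AML12 hepatocyte cell line, fixed after treatment · Compound dosing – one dose, 6.5 µM compound · Times – compound with oleate, overnight · Measured by – Image-based BODIPY and DAPI two-channel analysis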
HSF1 inhib: HSF1 inhibition; AID 2098; activity change, negative = inhibition, % at 7.5 µM (by protocol); NIH3T3-HGL HSE-luciferase, MG132-induced, luminescence 8 h; active compounds read low; 300,000 tested, 0.77% active;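 active means more than half of replicate wells show activity change below -50%, luminescence cut by over half; inconclusive means some wells, but at most half, below -50%; inactive means no replicate well below -50%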;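 further: luciferase reports HSF-1 transcriptional activity via heat shock element; 0% = median of DMSO wells and -100% = zero luminescence signal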
CHT inh: human CHT choline transport inhibition; Q9GZV3; 310,000 tested, 0.86% active; AID 488975; CHT-expressing cells, membrane potential dye, choline response; active compounds read low; B-score at 10 µM;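 active means B-score over 3 SD under the library average, and starting fluorescence ratio not unusually high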;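 further: choline stimulus applied at its EC90 after an EC20 pre-addition; B-score computed on integrated fluorescence ratio after choline addition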
CHT allo act: allosteric activators of human choline transporter CHT | Q9GZV3 | CHT-expressing cells, membrane potential dye, choline EC20; active compounds read high; LV-AA mutant CHT in HEK293 cells | B-score at 10 µM | 310,000 tested, 0.49% active | AID 488977;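 active means initial fluorescence not abnormally high and integrated response B-score, plate-corrected, over 3 SD above library mean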
PHOSPHO1 block: PHOSPHO1 (human) inhibition; Q8TCT1; recombinant PHOSPHO1, absorbance phosphatase assay; inhibition, % at 13.3 µM; 290,000 tested, 1.1% active; in the data active means inhibition above about 60%
Target sequence (Q8TCT1 whole entry, looked up): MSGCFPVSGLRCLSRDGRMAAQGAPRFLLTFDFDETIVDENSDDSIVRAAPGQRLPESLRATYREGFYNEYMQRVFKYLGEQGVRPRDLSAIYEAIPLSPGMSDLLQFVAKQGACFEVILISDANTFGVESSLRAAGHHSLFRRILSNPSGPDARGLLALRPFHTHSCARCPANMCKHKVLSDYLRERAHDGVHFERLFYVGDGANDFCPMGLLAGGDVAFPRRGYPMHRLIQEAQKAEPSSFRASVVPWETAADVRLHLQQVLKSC
HSF1 activator: increases HSF-1 driven luciferase reporter signal; activation, % at 9 µM; NIH3T3-HGL HSF-1 luciferase reporter, MG132, 8 h; 100% = twice DMSO control signal; 300,000 tested, 1.7% active; AID 504408;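 active means mean replicate activation of at least 50% with a set share of replicates each reaching 50%; inconclusive means only one of those two conditions met; inactive means mean below 50% and too few replicates reaching it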;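 further: 0% = median of the neutral control wells and 100% = twice that signal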
Active calls of the source: *; i = inactive; ? = inconclusive; . = not tested or not shown. Compounds with a hit are over-represented: about 4.9% of the library has one in this group of screens.

SMILES | Hep lipid drop | HSF1 inhib | CHT inh | CHT allo act | PHOSPHO1 block | HSF1 activator
CC(C)(CN)CC(=O)O | 1 | 26 | i | i | 6 | 83*
CSc1ccc(C(=O)C2CCCN(Cc3cc4ccccc4[nH]3)C2)cc1 (configuration not stated) | 0 | -28 | i | i | 32 | -40
Cc1cc([N+](=O)[O-])c(Cl)cc1NC(=O)C(C)C | -1 | -5 | i | i | 2 | -22
Cc1ccccc1-n1c(O)c(/C=N/NC(=O)c2ccccc2O)c(=O)[nH]c1=S | 0 | -55* | i | i | 3 | -64
CCC(=NCc1ccco1)c1c(O)n(C2CCCCC2)c(=O)[nH]c1=O | . | 29 | i | i | -4 | 66*
Cc1nn(CCC#N)c2c1P(=S)(N1CCCC1)OC(c1ccc(F)cc1)=N2 (configuration not stated) | . | -9 | i | i | 103* | -14
CC12CCC3C(CC=C4CC5(CCC43C)OCCO5)C1CCC2=O (configuration not stated) | -10 | -74* | i | i | -1 | -79
C=C1C(=O)O[C@@H]2C[C@@H](C)[C@@H]3C=CC(=O)[C@@]3(C)[C@@H](OC(=O)CC(=O)O[C@H]3[C@@H]4C(=C)C(=O)O[C@@H]4C[C@@H](C)[C@@H]4C=CC(=O)[C@]43C)[C@H]12 | ? | -96* | i | i | 31 | -96
O=P(C(c1c[nH]c2ccccc12)N1CCOCC1)(N1CCOCC1)N1CCOCC1 (configuration not stated) | . | -7 | i | i | 28 | 0
O=C1NC(=S)N(C2CC2)C(=O)/C1=C/c1ccc2c(c1)CCN2CCCCl | -1 | -79* | i | i | -12 | -83
O=C(O)CCC(=O)NCCC1=c2ccccc2=N/C1=C\c1c(O)n(Cc2ccc(F)cc2)c(=S)[nH]c1=O | -16 | 1 | i | i | 97* | 14
CC(=O)c1cccc(NC(=O)N2C[C@H]3C[C@@H](C2)c2cccc(=O)n2C3)c1 | 5 | 0 | i | i | -18 | 4
Cc1cc(C)nc(-n2c(C)nc3cc(Cl)ccc3c2=O)c1 | 9 | -78* | i | i | 0 | -83
O=C(C1CCN(S(=O)(=O)c2ccccc2)CC1)N1CCC2(CC1)OCCO2 | 7 | -1 | i | i | 12 | -1
CC(=O)Nc1ccc(C=C2C(=O)NC(=O)NC2=O)cc1 | . | -11 | . | . | . | -11
CCCCCn1c(=O)c(C(=O)Nc2nc(CC(=O)OCC)cs2)c(O)c2ccccc21 | 14 | -6 | i | i | 36 | -7
CC(=O)O[C@@H]1/C=C/[C@](C)(O)C[C@@H](C)C/C=C/[C@H]2[C@H](O)C(C)=C(C)[C@H]3[C@H](Cc4ccccc4)NC(=O)[C@@]123 | . | 0 | i | i | . | -2
C=C1C(=O)O[C@H]2C[C@@H](C)[C@@H]3C=CC(=O)[C@@]3(C)C[C@H]12 | -35 | -64* | i | i | -18 | -68
Cc1cc(C=C2C(=O)N(C)C(=S)N(C)C2=O)c(C)n1C1CCCCC1 | . | 0 | i | i | 65* | -4
C[C@]12N[C@H](Cc3ccccc31)c1ccccc12 | . | 0 | i | i | . | -13
COC(=O)C1=CO[C@@H](C)[C@H]2CN3CC[C@]4(C(=O)Nc5ccccc54)[C@@H]3C[C@H]12 | . | -1 | i | i | . | 12
CCc1ccc(-c2nn(Cc3ccccc3)cc2C=O)cc1 | -20 | 60 | i | i | 53 | 102*
CC1(C)C[C@H]2C=C(C=O)[C@]3(C=O)C[C@]3(C)[C@H]2C1 | ? | -76* | i | i | -7 | -79
N#CCP(=S)(c1ccccc1)c1ccccc1 | -4 | -3 | i | i | -5 | 7
CCOc1ccccc1C1SCC(=O)Nc2c1c(=O)[nH]n2C(CC)CC (configuration not stated) | . | 4 | i | i | 18 | 9
SMILES | Hep lipid drop | HSF1 inhib | CHT inh | CHT allo act | PHOSPHO1 block | HSF1 activator
NC(=O)c1cn(C2OC(CO)C(O)C2O)c2ncnc(N)c12 (configuration not stated) | ? | -66* | i | i | -16 | -64
COCCCNC(=O)c1c(N)n(Cc2ccco2)c2nc3ccccc3nc12 | -14 | 81 | i | i | 11 | 115*
CCCc1nc2ccccc2c(=O)n1-c1ccc(O)cc1 | 10 | 19 | i | i | 63* | 19
O=C(C1CC(=O)N(C2CCCCCCC2)C1)N1CCC2(CC1)OCCO2 (configuration not stated) | . | 9 | i | i | -3 | -7
O=C(N/N=C/c1c(O)n(Cc2ccc(F)cc2)c(=O)[nH]c1=O)c1ccccc1 | 1 | 7 | i | i | -10 | 19
CCn1c(=O)cc(SCC(=O)N2CCC3(CC2)OCCO3)c2ccccc21 | . | 34 | i | i | 16 | 68*
O=C(N/N=C/c1c(O)n(C2CC2)c(=S)[nH]c1=O)c1ccccc1O | 17 | -4 | i | i | -6 | 18
Cc1ccccc1-n1c(CNc2ccccc2)nc2ccccc2c1=O | . | 6 | i | i | . | 20
COc1ccc(C(=O)C2CCCN(Cc3ccc(C)s3)C2)c(OC)c1 (configuration not stated) | -25 | 33 | i | i | 35 | 63*
COc1cc2c(cc1OC)CN(c1ccc([N+](=O)[O-])c(C(F)(F)F)c1)CC2 | -2 | 92 | i | i | -6 | 121*
O=[N+]([O-])c1ccccc1CN1CC=C(c2ccc(F)cc2)CC1 | -2 | -4 | i | i | 47 | -12
O=c1[nH]c(=S)n(Cc2ccco2)c(O)c1C=NCc1cccs1 | -11 | -1 | i | i | 95* | -5
Nc1ccccc1C(=O)OCC(=O)c1ccc2c(c1)OCCO2 | 2 | -57* | i | i | 8 | -57
CCOc1cc(C=C2C(=O)NC(=O)NC2=O)ccc1OCC(=O)N1CCOCC1 | 0 | -2 | i | i | -28 | 0
CC(N)Cc1cn(Cc2ccccc2)c2ccccc12 (configuration not stated) | 2 | 0 | i | i | 30 | 11
CN(C)c1ccc(/C=C/C=C2/C(=O)NC(=O)N(c3ccccc3)C2=O)cc1 | -9 | 73 | . | . | 12 | 119*
CC(=O)c1c(C)n(CC2CCCO2)c2ccc(O)cc12 (configuration not stated) | 18 | 27 | i | i | 29 | 70*
OCC1(CO)COC(c2cccnc2)N1 (configuration not stated) | . | 18 | i | i | 7 | 66*
CC(=O)N1CC(=O)Nc2ccc(Br)cc2C1c1ccc(F)cc1 (configuration not stated) | . | 9 | i | i | 36 | 30
O=[N+]([O-])c1ccc(N2CCCC2)c2ncccc12 | 7 | -7 | i | i | 0 | -19
